Assay results published in ChEMBL document CHEMBL1909573, “Synthesis and biological evaluation of (2,5-dihydro-1H-pyrrol-1-yl)-2H-chromen-2-ones as free radical scavengers” (Eur J Med Chem, 2011).
Active and inactive are the calls of the source. The calls are words filed in the database; no cut-off is given here.

Test system: Radical scavenging activity
Assay: Antioxidant activity assessed as DPPH free radical scavenging activity at 100 uM
Type: functional
Method in brief: (§1)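 Compound solutions in ethanol were mixed with an equal volume of DPPH in absolute ethanol, giving compound concentrations of 50 and 100. Ethanol served as the control. Absorbance at 517 nm was read after 20 and 60 min at room temperature. Each run was done at least in triplicate, with the SD of absorbance under 10% of the mean.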
For `Cc1cc2oc(=O)ccc2cc1-n1cccc1`, the Activity was “Dose-dependent effect”. With `CC(Cc1ccc(O)c(O)c1)C(C)Cc1ccc(O)c(O)c1` (stereo not drawn) the Activity was “Dose-dependent effect”. With `Cc1cc(=O)oc2cc(-n3cccc3)ccc12` the Activity was “Dose-dependent effect”. For `Cc1ccc2oc(=O)ccc2c1-n1cccc1`, the Activity was “Dose-dependent effect”. For `Cc1ccc2ccc(=O)oc2c1`, the Activity was “Dose-dependent effect”. With `Cc1cc2ccc(=O)oc2cc1-n1cccc1` the Activity was “Dose-dependent effect”. With `Cc1c(C)c2c(c(C)c1O)CCC(C)(C(=O)O)O2` (stereo not drawn) the Activity was “Dose-dependent effect”. For `Cc1cc2oc(=O)ccc2cc1N1CC=CC1`, the Activity was “Dose-dependent effect”. With `Cc1cc2ccc(=O)oc2cc1N1CC=CC1` the Activity was “Dose-dependent effect”. For `Cc1ccc2oc(=O)ccc2c1N1CC=CC1`, the Activity was “Dose-dependent effect”. In the case of `O=c1ccc2ccccc2o1`, the Activity is reported as “Dose-dependent effect”. With `O=c1ccc2cc(-n3cccc3)ccc2o1` the Activity was “Dose-dependent effect”.

Test system: not listed separately
Assay: Antioxidant activity assessed as inhibition of superoxide anion radical production at 100 uM after 2 mins by nitroblue tetrazolium method
Type: functional
Method in brief: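 This was a nitroblue tetrazolium assay. The mixture held […] in 19 mM phosphate buffer, pH 7.4. Compounds were preincubated 2 min before NADH was added. After 2 min at room temperature, absorbance at 560 nm was read against a PMS-containing blank. Runs were done at least in triplicate.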
With `Cc1cc2oc(=O)ccc2cc1-n1cccc1` the inhibition was “inactive”. With `Cc1cc(=O)oc2cc(-n3cccc3)ccc12` the inhibition was “inactive”. For `O=c1cc(N2CC=CC2)c2ccccc2o1`, the inhibition was “inactive”. With `Cc1ccc2oc(=O)ccc2c1-n1cccc1` the inhibition was “inactive”. In the case of `Cc1cc2ccc(=O)oc2cc1-n1cccc1`, the inhibition is reported as “inactive”. With `O=c1ccc2cc(N3CC=CC3)ccc2o1` the inhibition was “inactive”. With `Cc1cc2oc(=O)ccc2cc1N1CC=CC1` the inhibition was “inactive”. In the case of `Cc1cc2ccc(=O)oc2cc1N1CC=CC1`, the inhibition is reported as “inactive”. In the case of `Cc1ccc2oc(=O)ccc2c1N1CC=CC1`, the inhibition is reported as “inactive”. With `O=c1ccc2cc(-n3cccc3)ccc2o1` the inhibition was “inactive”. In the case of `Cc1cc(=O)oc2cc(N3CC=CC3)ccc12`, the inhibition is reported as “inactive”.

Test system: not listed separately
Assay: Antioxidant activity assessed as inhibition of AAPH-induced lipid peroxidation at 100 uM
Type: functional
With `Cc1cc(=O)oc2cc(-n3cccc3)ccc12` the inhibition was 46%. Work on `O=c1cc(N2CC=CC2)c2ccccc2o1` yielded an inhibition of 100%. In the case of `Cc1ccc2oc(=O)ccc2c1-n1cccc1`, the inhibition is reported as 71%. With `Cc1c(C)c2c(c(C)c1O)CCC(C)(C(=O)O)O2` (stereo not drawn) the inhibition was 73%. Work on `O=c1ccc2cc(N3CC=CC3)ccc2o1` yielded an inhibition of 86%. `Cc1cc2oc(=O)ccc2cc1N1CC=CC1` gave an inhibition of 91%. For `Cc1cc2ccc(=O)oc2cc1N1CC=CC1`, the inhibition was 24%. Compound `Cc1ccc2oc(=O)ccc2c1N1CC=CC1` has an inhibition of 57%. `O=c1ccc2cc(-n3cccc3)ccc2o1` gave an inhibition of 1%. For `Cc1cc(=O)oc2cc(N3CC=CC3)ccc12`, the inhibition was 87%.

Test system: Radical scavenging activity
Assay: Antioxidant activity assessed as DPPH free radical scavenging activity at 100 uM after 60 mins
Type: functional
Method in brief: as §1
Compound `Cc1cc2oc(=O)ccc2cc1-n1cccc1` has an Activity of 14%. Work on `CC(Cc1ccc(O)c(O)c1)C(C)Cc1ccc(O)c(O)c1` (stereo not drawn) yielded an Activity of 83%. With `Cc1cc(=O)oc2cc(-n3cccc3)ccc12` the Activity was 14%. `O=c1cc(N2CC=CC2)c2ccccc2o1` gave an Activity of 27%. Compound `Cc1ccc2oc(=O)ccc2c1-n1cccc1` has an Activity of 7%. For `Cc1ccc2ccc(=O)oc2c1`, the Activity was 2%. In the case of `Cc1cc2ccc(=O)oc2cc1-n1cccc1`, the Activity is reported as 13%. `O=c1ccc2cc(N3CC=CC3)ccc2o1` gave an Activity of 71%. In the case of `Cc1cc2oc(=O)ccc2cc1N1CC=CC1`, the Activity is reported as 10%. `Cc1cc2ccc(=O)oc2cc1N1CC=CC1` showed an Activity of 7%. `Cc1ccc2oc(=O)ccc2c1N1CC=CC1` showed an Activity of 5%. Compound `O=c1ccc2ccccc2o1` has an Activity of 21%. `O=c1ccc2cc(-n3cccc3)ccc2o1` showed an Activity of 19%. For `Cc1cc(=O)oc2cc(N3CC=CC3)ccc12`, the Activity was 20%.

Test system: Glycine max
Assay: Inhibition of soybean lipoxygenase assessed as conversion of sodium linoleate to 13-hydroperoxylinoleic acid at 100 uM
Method in brief: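 Soybean lipoxygenase was measured by UV absorbance. Runs were done at least in triplicate, with the SD of absorbance under 10% of the mean.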
In the case of `CC(Cc1ccc(O)c(O)c1)C(C)Cc1ccc(O)c(O)c1` (stereo not drawn), the inhibition is reported as 84%. `Cc1cc(=O)oc2cc(-n3cccc3)ccc12` showed an inhibition of 12%. Compound `O=c1cc(N2CC=CC2)c2ccccc2o1` has an inhibition of 43%. `Cc1ccc2oc(=O)ccc2c1-n1cccc1` showed an inhibition of 55.5%. Work on `Cc1ccc2ccc(=O)oc2c1` yielded an inhibition of 89%. For `Cc1cc2oc(=O)ccc2cc1N1CC=CC1`, the inhibition was 60%. `Cc1cc2ccc(=O)oc2cc1N1CC=CC1` showed an inhibition of 52.5%. Work on `O=c1ccc2ccccc2o1` yielded an inhibition of 15%. For `Cc1cc(=O)oc2cc(N3CC=CC3)ccc12`, the inhibition was 28%.

Test system: not listed separately
Assay: Antioxidant activity assessed as hydroxyl radical scavenging activity at 100 uM after 30 mins
Type: functional
Work on `Cc1cc(=O)oc2cc(-n3cccc3)ccc12` yielded an inhibition of 9%. In the case of `O=c1cc(N2CC=CC2)c2ccccc2o1`, the inhibition is reported as 83%. In the case of `Cc1ccc2oc(=O)ccc2c1-n1cccc1`, the inhibition is reported as 91%. In the case of `Cc1ccc2ccc(=O)oc2c1`, the inhibition is reported as 44%. Work on `Cc1cc2ccc(=O)oc2cc1-n1cccc1` yielded an inhibition of 88%. Compound `Cc1c(C)c2c(c(C)c1O)CCC(C)(C(=O)O)O2` (stereo not drawn) has an inhibition of 63%. Work on `O=c1ccc2cc(N3CC=CC3)ccc2o1` yielded an inhibition of 90%. Compound `Cc1cc2oc(=O)ccc2cc1N1CC=CC1` has an inhibition of 77%. Compound `Cc1cc2ccc(=O)oc2cc1N1CC=CC1` has an inhibition of 41%. For `O=c1ccc2ccccc2o1`, the inhibition was 78%. `Cc1cc(=O)oc2cc(N3CC=CC3)ccc12` showed an inhibition of 85%.

Test system: Radical scavenging activity
Assay: Antioxidant activity assessed as reduction in DPPH free radical at 50 uM after 60 mins
Type: functional
Method in brief: as §1
In the case of `Cc1cc2oc(=O)ccc2cc1-n1cccc1`, the Activity is reported as “inactive”. With `Cc1cc(=O)oc2cc(-n3cccc3)ccc12` the Activity was “inactive”. With `O=c1cc(N2CC=CC2)c2ccccc2o1` the Activity was “inactive”. In the case of `Cc1ccc2oc(=O)ccc2c1-n1cccc1`, the Activity is reported as “inactive”. In the case of `Cc1cc2ccc(=O)oc2cc1-n1cccc1`, the Activity is reported as “inactive”. With `O=c1ccc2cc(N3CC=CC3)ccc2o1` the Activity was “inactive”. In the case of `Cc1cc2oc(=O)ccc2cc1N1CC=CC1`, the Activity is reported as “inactive”. With `Cc1cc2ccc(=O)oc2cc1N1CC=CC1` the Activity was “inactive”. For `Cc1ccc2oc(=O)ccc2c1N1CC=CC1`, the Activity was “inactive”. For `O=c1ccc2cc(-n3cccc3)ccc2o1`, the Activity was “inactive”. With `Cc1cc(=O)oc2cc(N3CC=CC3)ccc12` the Activity was “inactive”.

Test system: Radical scavenging activity
Assay: Antioxidant activity assessed as reduction in DPPH stable free radical at 50 uM after 20 mins
Type: functional
Method in brief: as §1
In the case of `Cc1cc2oc(=O)ccc2cc1-n1cccc1`, the Activity is reported as “inactive”. With `Cc1cc(=O)oc2cc(-n3cccc3)ccc12` the Activity was “inactive”. In the case of `O=c1cc(N2CC=CC2)c2ccccc2o1`, the Activity is reported as “inactive”. With `Cc1ccc2oc(=O)ccc2c1-n1cccc1` the Activity was “inactive”. In the case of `Cc1cc2ccc(=O)oc2cc1-n1cccc1`, the Activity is reported as “inactive”. With `O=c1ccc2cc(N3CC=CC3)ccc2o1` the Activity was “inactive”. In the case of `Cc1cc2oc(=O)ccc2cc1N1CC=CC1`, the Activity is reported as “inactive”. In the case of `Cc1cc2ccc(=O)oc2cc1N1CC=CC1`, the Activity is reported as “inactive”. For `Cc1ccc2oc(=O)ccc2c1N1CC=CC1`, the Activity was “inactive”. In the case of `O=c1ccc2cc(-n3cccc3)ccc2o1`, the Activity is reported as “inactive”. With `Cc1cc(=O)oc2cc(N3CC=CC3)ccc12` the Activity was “inactive”.

Test system: Radical scavenging activity
Assay: Antioxidant activity assessed as DPPH free radical scavenging activity at 100 uM after 20 mins
Type: functional
Method in brief: as §1
`Cc1cc2oc(=O)ccc2cc1-n1cccc1` gave an Activity of 14%. `CC(Cc1ccc(O)c(O)c1)C(C)Cc1ccc(O)c(O)c1` (stereo not drawn) gave an Activity of 81%. For `Cc1cc(=O)oc2cc(-n3cccc3)ccc12`, the Activity was 14%. `O=c1cc(N2CC=CC2)c2ccccc2o1` gave an Activity of 8%. `Cc1ccc2oc(=O)ccc2c1-n1cccc1` gave an Activity of 7%. Compound `Cc1ccc2ccc(=O)oc2c1` has an Activity of 2%. With `Cc1cc2ccc(=O)oc2cc1-n1cccc1` the Activity was 13%. Compound `O=c1ccc2cc(N3CC=CC3)ccc2o1` has an Activity of 49%. Work on `Cc1cc2oc(=O)ccc2cc1N1CC=CC1` yielded an Activity of 9%. In the case of `Cc1cc2ccc(=O)oc2cc1N1CC=CC1`, the Activity is reported as 5%. Work on `Cc1ccc2oc(=O)ccc2c1N1CC=CC1` yielded an Activity of 5%. `O=c1ccc2ccccc2o1` gave an Activity of 5%. Compound `O=c1ccc2cc(-n3cccc3)ccc2o1` has an Activity of 18%. Work on `Cc1cc(=O)oc2cc(N3CC=CC3)ccc12` yielded an Activity of 5%.
